≈ marks a conversion by molar mass, not a printed value.
Assays:
Format in all cases: functional
Escherichia coli = test: Antibacterial activity against Escherichia coli 25922 assessed as inhibition of bacterial growth incubated for 18 hrs by CLSI protocol based two fold serial dilution method
Procedure, shortened: (§1)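 B. subtilis 168 or E. coli ATCC 25922 was grown in MHB and tested by CLSI-based broth microdilution. An overnight culture (37 °C, 250 rpm) was diluted tenfold, grown 2 h, and set to 5 × 10^6 CFU mL−1 by A600. Cells were added to two-fold serial compound dilutions (1% DMSO) and incubated 18 h at 37 °C. Read-out was A600, in duplicate. MIC was the lowest concentration giving A600 < 0.1.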

Staphylococcus aureus [1] = test: Antibacterial activity against Staphylococcus aureus 29213 assessed as inhibition of bacterial growth incubated for 18 hrs by CLSI protocol based two fold serial dilution method
Procedure, shortened: as §1, with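 “S. aureus” for “B. subtilis 168 or E. coli”, “29213” for “25922”, “CAMHB” for “MHB”, “mL−1.” for “mL−1 by A600.”, “with” for “giving”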

Bacillus subtilis = test: Antibacterial activity against Bacillus subtilis 168 assessed as inhibition of bacterial growth incubated for 18 hrs by CLSI protocol based two-fold serial dilution assay; procedure, shortened: as §1
Staphylococcus aureus [2] = test: Antibacterial activity against methicillin-resistant Staphylococcus aureus BAA 41 assessed as inhibition of bacterial growth incubated for 18 hrs by CLSI protocol based two fold serial dilution method
Procedure, shortened: (§2)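 CAMHB culture grown overnight at 37 °C with shaking at 250 rpm, diluted 10-fold, and grown 2 h. Inoculum set to 5 × 10^6 CFU mL−1 by A600. Compounds in DMSO were serially diluted two-fold, with 1% DMSO per well. Read at A600 after 18 h at 37 °C. MIC is the lowest concentration giving A600 < 0.1. Run in duplicate.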

Staphylococcus aureus [3] = test: Antibacterial activity against methicillin-resistant Staphylococcus aureus ATCC 33591 assessed as inhibition of bacterial growth incubated for 18 hrs by CLSI protocol based two fold serial dilution method; procedure, shortened: as §2
Staphylococcus aureus [4] = test: Antibacterial activity against methicillin-resistant Staphylococcus aureus ATCC 43300 assessed as inhibition of bacterial growth incubated for 18 hrs by CLSI protocol based two fold serial dilution method; procedure, shortened: as §2
Staphylococcus aureus [5] = test: Antibacterial activity against methicillin-resistant Staphylococcus aureus BAA 1720 assessed as inhibition of bacterial growth incubated for 18 hrs by CLSI protocol based two fold serial dilution method; procedure, shortened: as §2
Staphylococcus aureus [6] = test: Antibacterial activity against methicillin-resistant Staphylococcus aureus ATCC 33592 assessed as inhibition of bacterial growth incubated for 18 hrs by CLSI protocol based two fold serial dilution method; procedure, shortened: as §2
Staphylococcus aureus [7] = test: Antibacterial activity against methicillin-resistant Staphylococcus aureus BAA 44 assessed as inhibition of bacterial growth incubated for 18 hrs by CLSI protocol based two fold serial dilution method; procedure, shortened: as §2

Structure (SMILES) | MIC (Escherichia coli) | MIC (Staphylococcus aureus [1]) | MIC (Bacillus subtilis) | MIC (Staphylococcus aureus [2]) | MIC (Staphylococcus aureus [3]) | MIC (Staphylococcus aureus [4]) | MIC (Staphylococcus aureus [5]) | MIC (Staphylococcus aureus [6]) | MIC (Staphylococcus aureus [7])
CN(C)C(=O)[C@H](O)[C@H](Cc1ccccc1)NC(=O)c1cc2cc(Cl)ccc2[nH]1 | > 128 µg/mL | > 128 µg/mL | 16 µg/mL (≈ 40 µM) | > 128 µg/mL | > 128 µg/mL | 32 µg/mL (≈ 80 µM) | > 128 µg/mL | > 128 µg/mL | > 128 µg/mL
COc1ccc(-c2cc3c(C)nc(N)nc3n([C@H]3CC[C@H](OCCO)CC3)c2=O)cn1 [PF-04691502] | > 128 µg/mL | > 128 µg/mL | > 128 µg/mL |  |  |  |  |  | 

Further lines, with some results ahead:

MIC (Escherichia coli) | MIC (Staphylococcus aureus [1]) | MIC (Bacillus subtilis) | Structure (SMILES) | MIC (Staphylococcus aureus [2]) | MIC (Staphylococcus aureus [3]) | MIC (Staphylococcus aureus [4]) | MIC (Staphylococcus aureus [5]) | MIC (Staphylococcus aureus [6]) | MIC (Staphylococcus aureus [7])
> 128 µg/mL | > 128 µg/mL | > 128 µg/mL | COc1ccccc1S(=O)(=O)Nc1ccc2c(c1)CN(C)C(=O)N2 |  |  |  |  |  | 
> 128 µg/mL | > 128 µg/mL | > 128 µg/mL | COCCOc1ccc2c(c1)ncn2-c1ccc2cccc(N3CCC(N)CC3)c2n1 |  |  |  |  |  | 
> 128 µg/mL | > 128 µg/mL | > 128 µg/mL | CCOC(=O)C(CCc1ccccc1)NC(C)C(=O)N1Cc2ccccc2CC1C(=O)O.Cl (stereo unspecified) |  |  |  |  |  | 

Source: ChEMBL document CHEMBL5104102, “Discovery of FtsZ inhibitors by virtual screening as antibacterial agents and study of the inhibition mechanism” (RSC Med Chem, 2022)
